# Screening data from PubChem BioAssay.
# Rows were chosen to be rich in hits. Some 2.6% of all compounds tested hit in one or more screens of this group.
# HTRA1 inh: blocks human HTRA1 serine peptidase; recombinant HTRA1, FP-rhodamine activity-based probe, fluorescence polarization; actives 0.5% (n = 340,000); AID 504803; Q92743; inhibition, % at 5.96 µM; in the data active = inhibition above about 36%;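 also: 0% = enzyme with DMSO and 100% = wells lacking enzyme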
# Target sequence (Q92743 whole entry, looked up): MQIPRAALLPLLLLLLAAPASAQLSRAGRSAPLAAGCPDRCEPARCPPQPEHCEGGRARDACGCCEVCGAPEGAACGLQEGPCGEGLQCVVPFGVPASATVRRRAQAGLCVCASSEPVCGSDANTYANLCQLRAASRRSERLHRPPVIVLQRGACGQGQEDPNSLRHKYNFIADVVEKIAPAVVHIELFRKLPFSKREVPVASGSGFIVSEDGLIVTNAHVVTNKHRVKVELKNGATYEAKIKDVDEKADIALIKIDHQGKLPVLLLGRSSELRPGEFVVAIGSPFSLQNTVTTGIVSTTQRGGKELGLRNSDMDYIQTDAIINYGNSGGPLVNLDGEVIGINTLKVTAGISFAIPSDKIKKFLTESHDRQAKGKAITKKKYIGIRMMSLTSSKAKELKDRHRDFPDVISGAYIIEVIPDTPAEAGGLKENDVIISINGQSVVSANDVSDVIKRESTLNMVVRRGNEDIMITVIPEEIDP
# TCR CD3 inh: inhibitors of human TCR-CD3 interaction; TAMRA-labeled TCR probe fluorescence, biochemical; inhibition, % at 9.4 µM; actives 0.37% (n = 360,000); in the data active = inhibition above about 19%;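 also: recombinant mutant TCR 2C K166C tagged with TAMRA read by polarization; 0% = receptor in buffer alone and 100% = receptor with positive control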
# SIAE inh: blocks human sialic acid acetylesterase; actives 0.69% (n = 370,000); inhibition, % at 9.66 µM; Q9HAT2; SIAE FP-Rh probe binding, fluorescence polarization;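 active = inhibition above a cutoff: mean of compounds within the control limits plus 3 SD of those, cut at about 17% in these data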;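 also: 0% = plate median of compound wells and 100% = probe without SIAE protein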
# ABHD4 inh: inhibits mouse alpha/beta hydrolase domain 4; actives 0.54% (n = 370,000); Q8VD66; AID 720543; purified mABHD4, FP-Rh probe fluorescence polarization; inhibition, % at 8.92 µM;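 active = inhibition exceeding the mean over every tested compound plus 3 SD, cut at about 30% in these data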;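 also: 0% = plate median of compound wells and 100% = S159A mutant with DMSO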
#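 assay system = mABHD4 protein | compound dosing = single nominal dose of 8.92 µM, 0.89% DMSO final | read-out basis = percent inhibition of probe binding, normalized to plate controls | schedule = Enzyme–compound pre-incubation 45 min, then probe 60 min, both 25 °C | detection = fluorescence polarization, excitation 525 nm, emission 598 nm, BODIPY TMR filters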
# PRMT1 FP inh: PRMT1 (human) inhibition, primary screen | recombinant PRMT1, activity-based probe fluorescence polarization | inhibition, % at 2.79 µM | actives 1.3% (n = 370,000);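 active = inhibition above about 21% made by adding two undisclosed values, limit read from the data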
# SIAE confirm: human SIAE inhibition, confirmation; shares compounds with SIAE inh; SIAE FP-Rh activity-based probe, fluorescence polarization; inhibition, % at 9.66 µM; actives 13% (n = 2,300); AID 1117263;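 active = mean inhibition of the replicates above the hit cutoff set in the primary screen, cut at about 17% in these data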;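 also: 0% = SIAE with DMSO and probe and 100% = probe without SIAE; inhibitors lower polarization as more probe stays unbound to SIAE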
# The depositor's hits bear a star; . = no result given.
SMILES,HTRA1 inh,TCR CD3 inh,SIAE inh,ABHD4 inh,PRMT1 FP inh,SIAE confirm
O=C(NCC(F)(F)F)c1ccc(S(=O)(=O)Nc2ccccc2N2CCCC2)cc1,-6,0,-8,-7,2,.
O=C1Nc2ccc(Br)cc2/C1=C/C(=O)c1ccc2c(c1)OCO2,-27,10,19*,7,4,2
COCCNc1nc(NCCOc2ccccc2Cl)c2sc(-c3ccccc3)cc2n1,.,1,20*,13,-7,26*
CC[C@@H](C)[C@H](NC(=O)OC(C)(C)C)c1nnc(S(=O)(=O)Cc2cc(C)ccc2C)o1,2,-3,1,29,20,.
COc1ccc(NC(=O)c2cccc3ccccc23)cc1OC,2,-4,1,-5,4,.
CSC[C@@H]1NC(=S)N(c2ccc(C)cc2)C1=O,-50,-1,52*,-3,0,-110
Cc1ccc(NC(=O)CCN2C(=O)NC3(CCCC3)C2=O)c(C)c1,10,1,4,7,3,.
COC(=O)c1c([N+](=O)[O-])c(OC)c(OC)c(OC)c1[N+](=O)[O-],-4,6,19*,3,-8,7
COc1ccc(C(=O)Nc2c(N)nc(SCC(=O)Nc3ccc(NC(C)=O)cc3)[nH]c2=O)cc1OC,-2,1,18*,-5,1,-5
CCOC(=O)c1ccc(N2C(=O)CC(N3CCC(C(N)=O)(N4CCCCC4)CC3)C2=O)cc1 (stereo unspecified),-2,0,-4,1,8,.
Cc1ccc(S(=O)(=O)Nc2nc(C)c(NC(=O)Nc3ccc(Cl)cc3Cl)s2)cc1,13,2,35*,17,1,29*
COc1ccc(NS(=O)(=O)c2cc(NC(=O)c3ccc(=O)[nH]c3)ccc2N2CCCC2)cc1,0,3,23*,6,1,2
Cc1ccccc1NC(=O)CSc1nc(=O)n(CCN2CCOCC2)c2c1CCCC2,-3,5,-4,0,-2,.
COc1cc(CNc2ccc3[nH]c(=O)[nH]c3c2)ccc1OCC(=O)NC(C)(C)C,-1,1,5,5,6,.
CCCOc1ccc(OCCN2CCCC(C)C2)cc1 (stereo unspecified),1,0,20*,15,-3,7
Cc1ccc(Cc2c(-c3ccco3)nc3c4ccccc4ccn23)cc1,.,0,-5,-12,20,.
CCC(CC)C(=O)NCCc1ccc(OC)cc1,-1,-1,17*,-4,0,1
O=C(NN=C1CCN(Cc2ccccc2)CC1)c1ccccc1O,13,18,2,6,-2,.
Cc1cc2oc(C(=O)N3CCN(CCc4ccccn4)CC3)c(C)c2cc1C,1,-2,24*,-1,1,5
CCN(C(=O)COC(=O)/C=C/c1cnc2ccccc2n1)C1CCS(=O)(=O)C1 (stereo unspecified),3,0,28*,-1,-11,-1
CC1CCC/C(=N/NC(=O)c2ccccc2-n2cccc2)C1 (stereo unspecified),-1,3,42*,0,-1,8
CCn1c(C)cc(/C=C2/NC(=O)N(Cc3ccccc3F)C2=O)c1C,-3,1,7,10,4,.
CCCOC(c1ccccc1)(c1ccccc1)C(Oc1nc(C)cc(C)n1)C(=O)O (stereo unspecified),3,6,2,7,2,.
COc1cc(/C=N/NC(=O)c2ccc(CSc3nc4ccccc4[nH]3)cc2)ccc1O,.,-7,19*,-22,2,3
CCOC(=O)c1cc2c(ccn2C)n1Cc1cc(C)ccc1C,2,4,-2,-1,0,.
SMILES,HTRA1 inh,TCR CD3 inh,SIAE inh,ABHD4 inh,PRMT1 FP inh,SIAE confirm
CS(=O)(=O)c1ccc(OC[C@@H](O)CN2CCC(C(O)(c3ccccc3)c3ccccc3)CC2)cc1,.,.,0,4,2,.
O=C(NCc1cccnc1)C(=O)NCC1OCCCN1S(=O)(=O)c1ccc(F)cc1 (stereo unspecified),2,1,-5,-3,-1,.
CC(=O)N1CCN(c2ncnc3sc(-c4ccccc4)cc23)CC1,10,-2,-9,-2,-6,.
CC(CCc1ccccc1)NC(=O)CSc1ccccc1 (stereo unspecified),0,3,-3,-1,2,.
CN1CCN(S(=O)(=O)c2cccc3nsnc23)CC1,0,3,12,-2,4,.
Cc1cc(C)cc(NC(=O)CSc2nnc(-c3ccccc3)n2N)c1,-2,9,-4,-16,-5,.
O=C(CSc1ccccc1)Nc1ccc(N2CCOCC2)c(F)c1,8,-5,18*,1,3,3
Nc1nc2c(ncn2[C@@H]2O[C@H](C(=O)N[C@H](Cc3ccccc3)C(=O)NC3CCCCC3)[C@@H](O)[C@H]2O)c(=O)[nH]1,.,0,32*,7,6,35*
Cc1ccc(NC2=C([N+](=O)[O-])CS(=O)(=O)C2)cc1,2,4,1,7,3,.
COc1cc2c(cc1OC)CN(C(=O)COc1ccccc1[N+](=O)[O-])CC2,1,-9,1,4,2,.
CC(=O)c1csc(-c2cccc(-c3nc4ccc(Cl)cn4c3NC3CCCCC3)c2)c1,-5,-7,6,4,0,.
Oc1nc(Nc2cccc(Cl)c2)sc1/C=C1\C=Nc2ccccc21,-21,-3,26*,-6,1,-19
Cc1nc2c(C)cccc2cc1C(=O)N/N=C/c1cccnc1,3,1,18*,5,-4,2
O=C(NCCOc1ccccc1)C1Nc2ccc(OC(F)(F)F)cc2C2C=CCC12 (stereo unspecified),13,4,6,3,9,.
O=C(c1ccc2ncsc2c1)N1CCCCC1,4,7,4,-2,8,.
CN(C(=O)[C@H]1O[C@@H](n2cnc3c(=O)[nH]c(N)nc32)[C@H](O)[C@@H]1O)C1CCCCC1,.,-3,41*,-6,-3,46*
CN1CCN(S(=O)(=O)c2cccc(C(=O)N(Cc3nnc(-c4ccccc4Cl)o3)C3CC3)c2)CC1,3,-5,2,4,0,.
O=C(CCc1c[nH]c2ccccc12)NCCc1ccc2c(c1)OCCO2,-1,-2,17*,0,7,-2
O=C1OC(c2ccccc2)=NC12CC2c1ccc(Cl)cc1 (stereo unspecified),8,-2,23*,-1,-1,70*
O=C(Nc1cccc(/C=C/c2ccccn2)c1)c1ccc(-n2cncn2)c([N+](=O)[O-])c1,-24,-2,19*,-13,-2,-17
O=C(c1cc(Cl)ccc1F)N1CCCC(Nc2ccc3c(c2)OCCO3)C1 (stereo unspecified),0,2,17*,2,1,0
COc1ccc(NC(=O)c2cc(-c3ccc(C)o3)nc3ccccc23)c(OC)c1,.,-1,8,-4,6,.
Cc1csc(NC(=O)c2ccc(S(=O)(=O)N3CCN(C)CC3)cc2)n1,2,6,5,-4,0,.
COc1ccc(OCCC(=O)OCC(=O)NCc2ccco2)cc1,1,0,0,-7,2,.
CC(=O)NCCC(=O)Nc1sc2c(c1-c1nc3ccccc3[nH]1)CCCC2,-3,5,11,7,0,.
CC(=O)Nc1ccc(OCC(O)Cn2c(C)nc3ccccc32)cc1 (stereo unspecified),3,3,19*,-2,-2,-5
N#CCc1c(C#N)c(N)nc(N2CCN(S(=O)(=O)c3ccccc3)CC2)c1C#N,-3,3,-6,-11,14,.
